Reference: PMC3656968 (Journal of medicinal chemistry, 2013)
Read-outs that look alike come from different tables or passages of the source. Marks after values point to notes of the source that are not given here.

Columns and labels:
[1] = Relaxivity in HEPES buffer in the absence of HSA; assay type: physicochemical; conditions: 50 mM HEPES buffer pH 7.4, 37 °C
In short: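 Complex solid redissolved in 50 mM HEPES and filtered, with Gd concentration set by ICP-MS. Longitudinal relaxation (1/T1) measured at 0.47 and 1.41 T without HSA at 0.05-0.4 mM complex, in 50 mM HEPES pH 7.4 at 37 °C. r1 taken as slope of 1/T1 versus Gd concentration (mM). Error estimated at ±10% of value.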

[2] = target: T1, human serum albumin (HSA) (Homo sapiens, UniProt P02768); test: Relaxivity in the presence of 4.5% w/v HSA; conditions: 50 mM HEPES buffer pH 7.4, 37 °C
T1 sequence (P02768 25-609): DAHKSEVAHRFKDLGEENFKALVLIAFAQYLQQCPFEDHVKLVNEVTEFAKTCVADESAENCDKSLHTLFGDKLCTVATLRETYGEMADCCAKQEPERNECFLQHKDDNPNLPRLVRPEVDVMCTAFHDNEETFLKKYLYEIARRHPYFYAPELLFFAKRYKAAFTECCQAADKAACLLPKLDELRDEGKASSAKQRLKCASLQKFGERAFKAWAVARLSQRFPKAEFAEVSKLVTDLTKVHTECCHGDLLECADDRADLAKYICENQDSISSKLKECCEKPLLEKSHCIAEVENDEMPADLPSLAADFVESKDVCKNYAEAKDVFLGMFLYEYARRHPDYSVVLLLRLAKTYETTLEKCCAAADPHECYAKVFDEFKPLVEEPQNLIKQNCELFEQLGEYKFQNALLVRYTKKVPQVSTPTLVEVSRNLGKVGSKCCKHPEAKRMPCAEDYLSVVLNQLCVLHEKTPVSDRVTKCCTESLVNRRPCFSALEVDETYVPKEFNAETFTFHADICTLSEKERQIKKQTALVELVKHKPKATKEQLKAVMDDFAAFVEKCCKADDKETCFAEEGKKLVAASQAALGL
In short: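 Complex in 50 mM HEPES with 4.5% w/v HSA, pH 7.4, 37 °C, with Gd content quantified by ICP-MS. 1/T1 recorded at 0.47 and 1.41 T across several complex concentrations. Observed relaxivity is the slope of 1/T1 against Gd concentration (mM). Estimated error is ±10% of the measured value.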

[3] = target: T1, human serum albumin (HSA); test: Ultrafiltration assay of binding to HSA; conditions: for % bound to 4.5% HSA: 0.1 mM probe, 4.5% w/v HSA in 50 mM HEPES, ultrafiltration; for binding to HSA on average: average of the diastereoisomers Gd(6a) and Gd(6b), 0.1 mM, 4.5% w/v HSA
In short: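 Complex at a constant 0.1 mM (50 mM HEPES, concentration by ICP-MS) with 4.5% w/v HSA, ultrafiltered through a 5000 MW cutoff membrane. Compared against the filtrate of an HSA-free solution. Unbound and total Gd measured directly by ICP-MS, and binding given as percent bound to HSA. Error estimated at ±10%.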

[4] = target: T1, human serum albumin (HSA); conditions: cited from earlier work
[5] = target: T1, human serum albumin (HSA); test: T1 weighted MR image of samples with or without HSA; conditions: 0.1 mM compound, with or without 4.5 % w/v HSA
In short: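 Samples of 0.1 mM compound, with or without 4.5% w/v HSA, imaged side by side with a T1-weighted sequence (TR/TE/flip angle 25 ms/4.7 ms/70°). Signal intensity read for each sample.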

[6] = target: T1, human serum albumin (HSA); conditions: 0.1 mM probe, 4.5% w/v HSA; cited from earlier work
[7] = absence of HSA, cited from earlier work

| SMILES | r1^free ([1]; 0.47T) [mM⁻¹ s⁻¹] | r1^free ([1]; 1.41T) [mM⁻¹ s⁻¹] | r1^obs 4.5% HSA ([2]; 0.47T) [mM⁻¹ s⁻¹] | r1^obs 4.5% HSA ([2]; 1.41T) [mM⁻¹ s⁻¹] | % bound to 4.5% HSA [3] [%] | binding to HSA on average [3] [%] | r1^obs 4.5% HSA ([4]; 0.47T) | r1^obs 4.5% HSA ([4]; 1.41T) | signal / contrast in T1 weighted image with versus without HSA [5] | % bound to 4.5% HSA [6] [% ^a] | r1^free ([7]; 0.47T) | r1^free ([7]; 1.41T) |
| --- | --- | --- | --- | --- | --- | --- | --- | --- | --- | --- | --- | --- |
| NC(Cc1cc(I)c(O)c(I)c1)C(=O)NC(CN1CCN(CC(=O)O)CCN(CC(=O)O)CCN(CC(=O)O)CC1)C(=O)O (stereo not drawn) [Gd(4), 2,2′,2″-(10-(2-(2-amino-3-(4-hydroxy-3,5-diiodophenyl)propanamido)-2-carboxyethyl)-1,4,7,10-tetraazacyclododecane-1,4,7-triyl)triacetic acid] | 6.1 | 5.8 | 23.7 | 17.4 | 20 |  |  |  |  |  |  |  |
| COC(=O)CNC(=O)C(CN1CCN(CC(=O)O)CCN(CC(=O)O)CCN(CC(=O)O)CC1)NC(=O)C(N)Cc1cc(I)c(O)c(I)c1 (stereo not drawn) [Gd(5), 2,2′,2″-(10-(2-(2-amino-3-(4-hydroxy-3,5-diiodophenyl)propanamido)-3-((2-methoxy-2-oxoethyl)amino)-3-oxopropyl)-1,4,7,10-tetraazacy-clododecane-1,4,7-triyl)triacetic acid] | 6.9 | 6.3 | 20.9 | 16.7 | 25 |  |  |  |  |  |  |  |
| C[C@H](NC(=O)C(N)CN1CCN(CC(=O)O)CCN(CC(=O)O)CCN(CC(=O)O)CC1)c1ccccc1 (stereo partly drawn) [Gd(2), 2,2′,2″-(10-(2-amino-3-oxo-3-(((S)-1-phenylethyl)amino)propyl)-1,4,7,10-tetraazacyclododecane-1,4,7-triyl)triacetic acid] | 4.8 | 3.9 | 7.1 | 5.9 | 7 |  |  |  |  |  |  |  |
| C[C@H](NC(=O)C(CN1CCN(CC(=O)O)CCN(CC(=O)O)CCN(CC(=O)O)CC1)NC(=O)C(N)Cc1cc(I)c(O)c(I)c1)c1ccccc1 (single isomer, unassigned) [Gd(6a)] | 7.1 | 6.6 | 18.5 | 10.9 | 34 | 37 |  |  |  |  |  |  |
| C[C@H](NC(=O)C(CN1CCN(CC(=O)O)CCN(CC(=O)O)CCN(CC(=O)O)CC1)NC(=O)C(N)Cc1cc(I)c(O)c(I)c1)c1ccccc1 (single isomer, unassigned) [Gd(6b)] | 6.8 | 6.1 | 18.4 | 11.7 | 39 | 37 |  |  |  |  |  |  |
| O=C([O-])CN(CCN(CC(=O)[O-])C[C@H](COP(=O)([O-])OC1CCC(c2ccccc2)(c2ccccc2)CC1)N(CC(=O)[O-])CC(=O)[O-])CC(=O)[O-].[Gd+3].[H+].[H+].[H+] [MS-325, gadofosveset] |  |  |  |  |  |  | 42 ^a mM^−1s^−1 | 23.8 ^a mM^−1s^−1 | increased signal in presence of HSA | 88 | 6.6 ^a mM^−1s^−1 | 5.5 ^a mM^−1s^−1 |
